According to PubChem BioAssay AID2545 (The Scripps Research Institute Molecular Screening Center, 2010):
Active and inactive are the calls of the source.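 How the source made its calls: active means inhibition at or above 75%; inactive means inhibition below 75%.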

Target: NADPH oxidase 1 (Homo sapiens) (UniProt Q9Y5S8)
Assay: reconstituted NOX1 ROS output inhibition – cell-based, HEK/293, percent inhibition, luminescence, orthogonal assay for NOX1 inhibitor project, late-stage follow-up (AID 2545)
Details: NOX1-transfected HEK293, luminol ROS chemiluminescence; at 100 µM; hits give high values
Summary of the method: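 System: HEK293 cells expressing Nox1, NoxO1, NoxA1, active Rac1 | Reagent: Luminol plus horseradish peroxidase, added after compound exposure | Timing: Compounds added 16 h post-transfection, 2 h before luminol/peroxidase | Measured by: Luminol chemiluminescence of intracellular ROS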

Chain of NADPH oxidase 1 (Homo sapiens) (Q9Y5S8 whole entry, looked up): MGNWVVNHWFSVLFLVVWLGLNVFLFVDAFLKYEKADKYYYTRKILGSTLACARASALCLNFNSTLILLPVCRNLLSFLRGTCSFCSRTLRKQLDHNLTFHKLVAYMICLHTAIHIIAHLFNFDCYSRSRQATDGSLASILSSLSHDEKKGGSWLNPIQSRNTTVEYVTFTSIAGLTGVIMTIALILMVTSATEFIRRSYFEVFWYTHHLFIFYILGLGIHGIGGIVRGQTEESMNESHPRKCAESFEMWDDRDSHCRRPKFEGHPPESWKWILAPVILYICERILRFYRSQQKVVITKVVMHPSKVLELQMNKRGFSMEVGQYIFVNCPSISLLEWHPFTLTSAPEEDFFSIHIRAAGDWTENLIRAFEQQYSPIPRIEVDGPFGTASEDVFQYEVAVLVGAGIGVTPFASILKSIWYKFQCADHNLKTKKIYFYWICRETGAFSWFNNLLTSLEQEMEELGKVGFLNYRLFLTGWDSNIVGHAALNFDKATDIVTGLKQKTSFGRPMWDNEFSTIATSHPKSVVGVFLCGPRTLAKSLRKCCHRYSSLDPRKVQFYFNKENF

Row | inhibition | Compound
1 | -62.4% (inactive) | S=C(NNc1nccc(-c2cccnc2)n1)Nc1ccccc1
2 | -23.5% (inactive) | Cc1cc(C(=O)NNc2cc(Cl)ccc2Cl)no1
3 | -18.6% (inactive) | CC(C)C(=O)NNc1nc2c(c(=O)n(C)c(=O)n2C)n1Cc1ccc(Cl)cc1
4 | 9.5% (inactive) | COCCCNC(=S)NNC(=S)Nc1ccccc1
5 | 83.4% | O=C(N/N=C/c1ccc(O)cc1)N/N=C/c1ccc(O)cc1
6 | 46.4% (inactive) | COc1cc2ncnc(NNC(=O)c3cccs3)c2cc1OC
7 | -43.1% (inactive) | CC(C)(C)c1csc(NNC(=O)c2ccc(Cl)cc2)n1
8 | 54.6% (inactive) | O=C(NNc1c([N+](=O)[O-])cc(C(F)(F)F)cc1[N+](=O)[O-])c1ccccc1-n1cccc1
9 | 49.4% (inactive) | Cc1nc(C(F)(F)F)c(C(=O)NNc2ncc(C(F)(F)F)cc2Cl)s1
10 | 1.45% (inactive) | ON/C=N/c1nnc(C(F)(F)F)s1
11 | 58.9% (inactive) | Cn1cnc(S(=O)(=O)Nc2ccc(N3CCCCC3)cc2)c1
12 | 26.1% (inactive) | Nc1nc(NCc2ccccc2OC(F)(F)F)n[nH]1
13 | 100% | CN(C)c1ccc(/C=N/Nc2c(Cl)cncc2Cl)cc1
14 | 24.8% (inactive) | Nc1nc(NCc2ccccn2)n[nH]1
15 | -50.4% (inactive) | COc1ccc(OC(=O)c2ccc3ncccc3c2)cc1
16 | 106% | COc1cccc(NC(=S)NNC(=S)NC2CC3CCC2C3)c1 (stereo unspecified)
17 | 107% | FC(F)(F)c1ccc2c(c1)Nc1ccccc1S2
18 | 108% | COc1cc(-c2nc(-c3ccccc3)c(-c3ccccc3)[nH]2)ccc1O
19 | 63.6% (inactive) | COc1ccccc1NNC(=O)c1cc(C(C)(C)C)nn1Cc1ccccc1
20 | -15.1% (inactive) | Nc1nc(Nc2ccccc2)n[nH]1
21 | 2.42% (inactive) | CCOC(=O)C1=C(Nc2ccc(OC(C)=O)cc2)C(=O)N(C(C)(C)C)C1

Row | inhibition | Compound
22 | -55.4% (inactive) | Cc1noc(C)c1C(=O)Nc1ccc(N2CCOCC2)nc1N1CCOCC1
23 | -0.65% (inactive) | Cc1cc(S(=O)(=O)NNc2ncnc3c2cnn3C)c(C)cc1Cl
24 | -0.39% (inactive) | O=c1[nH]c2ccsc2c(=O)n1CCO
25 | 2.15% (inactive) | Nc1nc(NCc2c(Cl)cccc2Oc2ccccc2)n[nH]1
26 | 121% | CN(C)c1ccc(NC(=O)Nc2ccc(OCc3ccccc3)cc2)cc1
27 | 104% | CC1(C)CC(Nc2ccc(Nc3ccccc3)cc2)CC(C)(C)N1
28 | -55.4% (inactive) | O=c1[nH]nc(N2CCSCC2)[nH]1
29 | 79.5% | c1ccc2c(c1)Nc1nc3ccccc3nc1N2
30 | 52% (inactive) | O=c1c(Cl)c2oc3ccccc3nc-2c2ccccc12
31 | 57.6% (inactive) | O=C(Oc1ccccc1N1CCCCC1)c1sc2ccccc2c1Cl
32 | 99.9% | Cc1cc(Cl)ccc1NC(=S)NNC(=S)Nc1ccc(F)cc1
33 | 5.12% (inactive) | Cc1cc(Br)c(NC(=S)NNc2ccccc2)c(Br)c1
34 | 100% | COc1ccc(Cl)cc1NC(=O)Nc1ccc(N(C)C)cc1
35 | 5.79% (inactive) | O=C(NNc1c([N+](=O)[O-])cc(C(F)(F)F)cc1[N+](=O)[O-])c1ccco1
36 | 1.35% (inactive) | CC(=O)Oc1ccc(OC(C)=O)c2c1[C@@H]1C=C[C@H]2CC1
37 | 40.4% (inactive) | O=C(Oc1ccccc1N1CCOCC1)c1cccs1
38 | -18.5% (inactive) | COc1ccc(N(C)CC(=O)O)c(C(=O)O)c1
39 | -55.7% (inactive) | Cn1nc(-c2ccccc2)c(O)c(N=Nc2ccccc2)c1=O
40 | -10.4% (inactive) | NS(=O)(=O)c1ccc(NNC(=O)c2c(F)cccc2Cl)cc1
41 | -84% (inactive) | COc1cccc(NC(=S)NNc2ccc([N+](=O)[O-])cc2)c1
